# From PubChem BioAssay
# NR2E3 ag-1 = agonists of human NR2E3 nuclear receptor; CHO-S Gal4-NCOR/VP16-NR2E3 two-hybrid, luciferase; Q9Y5X4; AID 602229; 0.35% of 360,000 active; inhibition of corepressor binding, % at 3.98 µM;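 active = inhibition above the mean of all tested compounds plus 3 SD, cut at about 70% in these data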;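 also: 0% = DMSO with NR2E3 transfected cells and 100% = cells lacking NR2E3 construct; higher means lower luciferase signal from less NR2E3 corepressor binding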
# HIV Env fusion = blocks HIV Env-driven cell-cell fusion; 1.1% of 360,000 active; HeLa-JRFL Env/CEM21 cell fusion, luciferase; inhibition, % at 12.3 µM;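 active = mean replicate inhibition score of at least 50 and every replicate individually at or above 50; inconclusive = only one of the two criteria met; inactive = mean below 50 and not all replicates reaching 50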;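 also: 0% = plate neutral controls and 100% = maraviroc near 300 nM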
# V-ATPase pH = alters yeast V-ATPase proton transport. S. cerevisiae, pHLuorin cytosolic pH fluorescence. response, % at 10 µM. 0.37% of 350,000 active; in the data active = response mostly above about 7.3%, no sharp cut-off; inactive = mostly below about 5.4%; also: actives read high
# GalR3 antag = antagonists of human GalR3; AID 651719; inhibition, % at 3 µM; 0.44% of 360,000 active; HEK293 GalR3-CNG cAMP membrane potential fluorescence; galR3 body fused to GalR1 C-terminus;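 active = inhibition above the screen-wide average plus 3 SD, cut at about 13% in these data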;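 also: forskolin and galanin both at EC90 stimulate the cells; cAMP rise reported by CNG channel membrane potential dye signal; 0% = forskolin plus galanin with DMSO and 100% = forskolin alone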
# Target sequence (O60755 1-299 limits assumed): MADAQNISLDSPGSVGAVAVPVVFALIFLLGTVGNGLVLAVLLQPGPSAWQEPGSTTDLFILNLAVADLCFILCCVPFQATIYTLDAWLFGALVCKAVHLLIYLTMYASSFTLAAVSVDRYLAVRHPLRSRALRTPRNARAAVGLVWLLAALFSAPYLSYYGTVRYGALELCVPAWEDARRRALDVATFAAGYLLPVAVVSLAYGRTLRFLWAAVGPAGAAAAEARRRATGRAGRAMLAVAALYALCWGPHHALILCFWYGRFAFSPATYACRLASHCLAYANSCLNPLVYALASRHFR
# GAA850 FXN act = frataxin GAA850 promoter activation | HEK293 lucGAA850 FXN promoter luciferase reporter, 24 h; percent of 10 µM SAHA response | activation, % at 6 µM | 0.56% of 360,000 active | AID 540364;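 active = activation above the average of all compounds screened plus 3 SD, cutoff fixed separately per campaign, cut at about 7.5% in these data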;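 also: 0% = DMSO wells and 100% = 10 µM SAHA wells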
# NR2E3 ag-2 = activates human photoreceptor nuclear receptor NR2E3. inhibition of corepressor binding, % at 4.78 µM. 0.12% of 320,000 active. GST-NR2E3/biotin-RetCOR TR-FRET, 1536-well. AID 2300;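 active = percent inhibition above the cutoff of mean plus 3 SD of all tested compounds, set per screening campaign, cut at about 20% in these data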;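 also: 0% = DMSO wells and 100% = biotin wells as full block of FRET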
#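 system = GST-tagged NR2E3 plus biotinylated RetCOR corepressor | input = 1.35 nM GST-NR2E3 | also added = 7 nM biotin-RetCOR | schedule = 5 h incubation at 4 °C | measured by = TR-FRET with europium anti-GST and streptavidin-D2, 340 nm excitation | read-out = percent loss of FRET ratio relative to control wells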
# GAA30 FXN cntr = GAA30 FXN promoter activation counter-screen. shares compounds with GAA850 FXN act. HEK293 lucGAA30 FXN promoter luciferase, 24 h; DMSO = 0%, 5 µM ipriflavone = 100%. activation, % at 6 µM. 66% of 1,900 active;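 active = mean activation above the mean of solvent-only control wells plus 3 SD, cut at about 22% in these data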;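 also: counterscreen of GAA850 promoter hits where activity marks nonselective or luminescence artifacts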
# GAA850 confirm = GAA850 FXN promoter activation confirmation | shares compounds with GAA850 FXN act | HEK293 lucGAA850 FXN promoter luciferase reporter, 24 h; 100% = activation by SAHA | activation, % at 6 µM | 86% of 1,900 active | AID 588351;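 active = mean activation above a set limit taken from the primary screen, cut at about 8% in these data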;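 also: 0% = DMSO wells and 100% = 10 µM SAHA wells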
# Starred values were filed as active, the others as inactive; i = inactive; ? = inconclusive; · = not tested or not shown; [ ] = another dose, or the depositor's remark. Hits are enriched below; roughly 2.2% of the tested compounds scored in any of these assays.
SMILES,NR2E3 ag-1,HIV Env fusion,V-ATPase pH,GalR3 antag,GAA850 FXN act,NR2E3 ag-2,GAA30 FXN cntr,GAA850 confirm
C[C@H](CO)N1C[C@H](C)[C@H](CN(C)Cc2cncnc2)Oc2ncc(-c3ccc(C#N)cc3)cc2C1=O,·,-3[16.7 µM],·,·,·,·,·,·
COc1ccc(S(=O)(=O)Nc2ccc3c(c2)C(=O)N([C@H](C)CO)C[C@@H](C)[C@H](CN(C)C(=O)NC(C)C)O3)cc1,·,-2[16.7 µM],·,·,·,·,·,·
C[C@H](CO)N1C[C@H](C)[C@@H](CN(C)C)Oc2ncc(-c3cccc(C(=O)N(C)C)c3)cc2C1=O,·,-9[16.7 µM],·,·,·,·,·,·
C[C@H]1CCCCO[C@H](CN(C)Cc2ccccc2)[C@@H](C)CN([C@@H](C)CO)C(=O)c2cc(NS(=O)(=O)c3ccc(Cl)cc3)ccc2O1,·,47[16.7 µM],·,·,·,·,·,·
CCOC(=O)C(=O)C1=C(N2CCOCC2)/C(=C\c2ccc(F)cc2)CC1,-45,-32,-1,-5,7.6*,0,18,9.0*
CCOc1cc(C2C(C(=O)N3CCCCC3)=C(C)NC3=C2C(=O)CC(C)(C)C3)ccc1O (stereo not given),-9,-140,-1,-3,-2,3,·,·
CC(C)CC(Nc1ncnc2scc(-c3ccccc3)c12)C(=O)O (stereo not given),3,-1,5,-3,2,0,·,·
CCCNC(=O)C[C@H]1CC[C@H]2[C@@H](COc3ccc(NC(=O)c4ccno4)cc3C(=O)N2C)O1,·,9[16.7 µM],·,·,·,·,·,·
O=[N+]([O-])c1ccc(S(=O)(=O)CC(CN2CCCCC2)N2CCCCC2)cc1 (stereo not given),7,-12,-1,-2,5,3,·,·
O=C(NCCCn1ccnc1)c1cc(-c2cccs2)on1,-39,i,-1,-7,41*,3,159*,114*
C(=N\Nc1ncnc2nc[nH]c12)/c1cccs1,-60,-13,2,-5,12*,-6,88*,43*
COc1ccccc1C(=O)Nc1ccc(C(=O)/C=C/c2cccs2)cc1,-24,·,-6,3,8.5*,-3,22*,13*
O=C(NCCc1c[nH]c2ccccc12)c1c(Cl)nc2sccn12,-24,·,-1,-3,7.7*,2,46*,23*
COc1ccc(-c2cnc3c(NC=O)cc(-c4ccc(S(C)(=O)=O)cc4)cn23)cc1OC,-20,1,·,-7,-5,·,·,·
COc1ccc(/C=C/C(=O)c2nc3ccccc3n2CC(=O)c2ccc(OC)cc2)cc1,-8,-137,1,-6,-1,1,·,·
Cc1cccc(NC(=O)Nc2ccccc2[N+](=O)[O-])n1,-58,17,0,-11,9.3*,2,67*,25*
COc1ccc(NC(=O)N(C)C[C@H]2Oc3cc(-c4cccc(C(=O)N(C)C)c4)ccc3S(=O)(=O)N([C@H](C)CO)C[C@H]2C)cc1,·,3[16.7 µM],·,·,·,·,·,·
CC(C)OP(=O)(c1ccc(N(C)C)cc1)C(Nc1ccccc1)c1ccccc1 (stereo not given),18,85*,3,-3,8.0*,2,12,13*
CCCCN1C(=O)N(C)C2NC(=O)NC21 (stereo not given),-8,-67,1,-5,1,9,·,·
C[C@@H]1CN([C@H](C)CO)C(=O)c2cccc(N(C)C)c2O[C@H]1CN(C)S(C)(=O)=O,·,4[16.7 µM],·,·,·,·,·,·
CC(C)C[C@@]12C(=O)N(c3cccc(F)c3)C(=O)N1[C@H](c1ccc(F)cc1)[C@@H]1C(=O)N(C3CCCCC3)C(=O)[C@@H]12,-14,9,4,-9,12*,1,18,14*
C[C@@H]1CN([C@H](C)CO)C(=O)c2cc(/C=C/c3ccccc3)cnc2O[C@H]1CN(C)C(=O)CN(C)C,·,19[16.7 µM],·,·,·,·,·,·
O=C1C(=Cc2ccccn2)CCc2ccccc21,-20,2,3,-5,7.8*,·,103*,31*
